{"data": "Experimental data pooled from the literature", "note": "Protocols differ between the studies behind these lines."}
{"SMILES": "OC[C@H]1O[C@@H](c2ccc(Cl)c(Cc3ccc(O[C@H]4CCOC4)cc3)c2)[C@H](O)[C@@H](O)[C@@H]1O", "system": "male human, plasma", "setting": "oral, 25 mg, multiple doses, once daily, steady state, healthy volunteers", "AUC": "3960 ng·h/mL"}
{"SMILES": "NS(=O)(=O)NCCNc1nonc1C(=NO)Nc1ccc(F)c(Br)c1", "system": "human, plasma", "setting": "oral, 50 mg, multiple doses, once daily, steady state, patients", "AUC": "1.58 µM·h"}
{"SMILES": "CS(=O)(=O)CCC#N", "system": "human, plasma", "setting": "oral, 1000 mg, multiple doses, once daily", "AUC": "723000 ng·h/mL"}
{"SMILES": "Cn1c(=O)oc2ccc(-c3ccc(C[C@@H](C#N)NC(=O)[C@@H]4CNCCCO4)cc3)cc21", "system": "male human, plasma", "setting": "oral, 5 mg, single dose, healthy volunteers", "AUC": "0.915 µM·h"}
{"SMILES": "CS(=O)(=O)CCNCc1ccc(-c2ccc3ncnc(Nc4ccc(OCc5cccc(F)c5)c(Cl)c4)c3c2)o1", "system": "human, serum", "setting": "oral, 1250 mg, single dose", "AUC": "9070 ng·h/mL"}
{"SMILES": "C[C@@H](c1ccc2nccn2c1)n1nnc2ncc(-c3cnn(C)c3)nc21", "system": "human, plasma", "setting": "oral, 200 mg", "AUC": "4010 ng·h/mL"}
{"SMILES": "CC(C)(C)OC[C@@H]1C(=O)NCCN1C(=O)C[C@H](N)Cc1cc(F)c(F)cc1F", "system": "human, plasma", "setting": "oral, 5 mg, multiple doses, once daily, steady state", "AUC": "94.2 ng·h/mL"}
{"SMILES": "Cc1ccc(C(=O)N(CCCN)[C@@H](c2oc3cc(Cl)ccc3c(=O)c2Cc2ccccc2)C(C)C)cc1", "system": "human, plasma", "setting": "intravenous, 2 mg/m², single dose, patients, infusion", "AUC": "2520 ng·h/mL"}
{"SMILES": "COc1cc(C(=O)NC2CCN(C)CC2)c(F)cc1Nc1ncc(C(F)(F)F)c(Oc2cccc3c2C(=O)N(C)C3)n1", "system": "human, plasma", "setting": "oral, 200 mg, multiple doses, once daily, steady state, patients", "AUC": "35.4 µM·h"}
